In ChEMBL document CHEMBL1142981, “Identification and synthesis of a novel selective partial PPARdelta agonist with full efficacy on lipid metabolism in vitro and in vivo” (J Med Chem, 2007):

Experiments:
[1] = Clearance in Sprague-Dawley rat at 1.09 mg/kg, iv; type: ADME, organism-based; parameters: dose 1.09 mg/kg, route intravenous; conditions: in vivo
Method in brief: (§1)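 Male SD rats dosed once i.v. or p.o. (n = 8 per route), vehicle 5% ethanol, 10% HPCD, phosphate buffer pH 7.5-8.0. One animal sacrificed at each of 5, 15, 30, 60, 90, 120, 240 and 360 min; EDTA plasma analysed by high turbulence LC-MS/MS. Each data point represents one animal.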

Mus musculus [2] = experiment: Decrease in LDL level in human ApoB100/CETP transgenic mouse at 6 mg/kg, po after 6 weeks relative to control; type: functional; parameters: scale not given: the % may be the effect or the level left
Mus musculus [3] = experiment: Decrease in HbA1c level in human ApoB100/CETP transgenic mouse at 6 mg/kg, po after 6 weeks relative to control; type: functional; parameters: scale not given: the % may be the effect or the level left
[4] = Oral bioavailability in Sprague-Dawley rat at 2.13 mg/kg; type: ADME, organism-based; conditions: in vivo
Method in brief: (§2)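 Male SD rats received a single p.o. or i.v. dose (n = 8 per route) in 5% ethanol, 10% HPCD and phosphate buffer, pH 7.5-8.0. At 5, 15, 30, 60, 90, 120, 240 and 360 min one rat was sacrificed per time point. EDTA plasma was assayed by high turbulence LC-MS/MS. Cmax and bioavailability were taken from oral dosing; volume of distribution is at steady state.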

[5] = Plasma Cmax in Sprague-Dawley rat at 2.13 mg/kg, po; type: ADME, organism-based; parameters: dose 2.13 mg/kg, route oral; method in brief: as §2
Mus musculus [6] = experiment: Decrease in glucose level in human ApoB100/CETP transgenic mouse at 6 mg/kg, po after 6 weeks relative to control; type: functional; parameters: scale not given: the % may be the effect or the level left
[7] = target: T1, Peroxisome proliferator-activated receptor delta (Mus musculus) (UniProt P35396); experiment: Agonist activity at mouse PPAR delta expressed in HEK293 cells by PPAR-GAL4 transactivation assay; type: functional, cell-based
T1 sequence (whole entry): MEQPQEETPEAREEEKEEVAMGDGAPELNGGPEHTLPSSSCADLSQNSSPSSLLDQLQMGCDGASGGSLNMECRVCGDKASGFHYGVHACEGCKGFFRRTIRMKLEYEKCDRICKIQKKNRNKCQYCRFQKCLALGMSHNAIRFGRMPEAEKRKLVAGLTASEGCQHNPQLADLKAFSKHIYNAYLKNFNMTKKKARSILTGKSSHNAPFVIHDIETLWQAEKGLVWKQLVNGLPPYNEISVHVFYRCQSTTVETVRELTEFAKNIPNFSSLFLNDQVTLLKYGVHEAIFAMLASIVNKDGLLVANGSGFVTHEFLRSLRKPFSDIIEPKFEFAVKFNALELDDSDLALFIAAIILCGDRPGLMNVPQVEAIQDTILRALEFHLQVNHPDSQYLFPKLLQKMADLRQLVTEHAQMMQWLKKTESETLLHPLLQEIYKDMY

Mus musculus [8] = experiment: Decrease in total cholesterol level in human ApoB100/CETP transgenic mouse at 6 mg/kg, po after 6 weeks relative to control; type: functional; parameters: scale not given: the % may be the effect or the level left
L6 [9] = experiment: Effect on fatty acid oxidation in rat L6 cells; type: functional, cell-based
Method in brief: (§3)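 Rat L6 myoblasts differentiated 5 days in 2% serum, then treated 42 h with compound (refreshed at 24 h), followed by 6 h with 0.4 mM palmitate containing [9,10-3H]-palmitic acid on 2% fatty-acid-free BSA. Stopped with 10% TCA; released 3H-H2O collected by overnight equilibration at 50 °C and counted.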

Mus musculus [10] = experiment: Decrease in triglycerides level in human ApoB100/CETP transgenic mouse at 6 mg/kg, po after 6 weeks relative to control; type: functional; parameters: scale not given: the % may be the effect or the level left
Mus musculus [11] = experiment: Increase in HDL level in human ApoB100/CETP transgenic mouse at 6 mg/kg, po after 6 weeks relative to control; type: functional
[12] = Volume of distribution in Sprague-Dawley rat at 1.09 mg/kg, iv; type: ADME, organism-based; parameters: dose 1.09 mg/kg, route intravenous; conditions: in vivo, read-out: Vss; method in brief: as §2
L6 [13] = experiment: Effect on increase in fatty acid oxidation in rat L6 cells relative to basal; type: functional; method in brief: as §3
Mus musculus [14] = experiment: Decrease in total ketone bodies level in human ApoB100/CETP transgenic mouse at 6 mg/kg, po after 6 weeks relative to control; type: functional; parameters: scale not given: the % may be the effect or the level left
[15] = target: T2, Peroxisome proliferator-activated receptor alpha (Homo sapiens) (UniProt Q07869); experiment: Activity at human liver PPAR alpha expressed in HEK293 cells by GAL4 transactivation assay relative to NNC61-4655; type: cell-based
T2 sequence (whole entry): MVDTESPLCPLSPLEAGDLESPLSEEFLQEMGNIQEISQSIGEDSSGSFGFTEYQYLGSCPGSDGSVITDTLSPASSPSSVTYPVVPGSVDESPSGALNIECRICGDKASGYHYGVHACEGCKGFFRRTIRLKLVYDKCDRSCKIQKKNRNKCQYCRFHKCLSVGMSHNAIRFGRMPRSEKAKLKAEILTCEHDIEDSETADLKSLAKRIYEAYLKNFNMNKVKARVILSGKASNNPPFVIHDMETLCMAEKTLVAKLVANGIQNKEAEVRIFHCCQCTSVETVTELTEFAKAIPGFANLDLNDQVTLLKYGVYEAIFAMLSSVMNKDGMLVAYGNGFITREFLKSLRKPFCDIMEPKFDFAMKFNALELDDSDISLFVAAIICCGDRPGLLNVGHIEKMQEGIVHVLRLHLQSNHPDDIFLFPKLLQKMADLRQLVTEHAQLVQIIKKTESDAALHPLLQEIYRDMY

[16] = Half life in Sprague-Dawley rat at 2.13 mg/kg, po; type: ADME, organism-based; parameters: dose 2.13 mg/kg, route oral; conditions: in vivo; method in brief: as §1
Mus musculus [17] = experiment: Decrease in insulin level in human ApoB100/CETP transgenic mouse at 6 mg/kg, po after 6 weeks by ELISA relative to control; type: functional; parameters: scale not given: the % may be the effect or the level left
[18] = Plasma Cmax in Sprague-Dawley rat at 0.45 mg/kg, po; type: ADME, organism-based; parameters: dose 0.45 mg/kg, route oral
Method in brief: (§4)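 Male SD rats, single oral dose in 5% ethanol/10% HPCD/phosphate buffer pH 7.5-8.0, n = 8. One animal was killed at each of 5, 15, 30, 60, 90, 120, 240 and 360 min. EDTA plasma was analysed by turbulent-flow LC-MS/MS. Cmax, half-life and oral bioavailability were taken from the plasma curves, with bioavailability using a parallel i.v. arm.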

[19] = Oral bioavailability in Sprague-Dawley rat at 0.45 mg/kg; type: ADME, organism-based; conditions: in vivo; method in brief: as §4
L6 [20] = experiment: Effect on increase in fatty acid oxidation in rat L6 cells relative to GW-501516; type: functional; parameters: concentration or dose not given beside the values; method in brief: as §3
[21] = Half life in Sprague-Dawley rat at 0.45 mg/kg, po; type: ADME, organism-based; parameters: dose 0.45 mg/kg, route oral; conditions: in vivo; method in brief: as §4
[22] = target: T3, Peroxisome proliferator-activated receptor delta (Homo sapiens, UniProt Q03181)
T3 sequence (Q03181 whole entry): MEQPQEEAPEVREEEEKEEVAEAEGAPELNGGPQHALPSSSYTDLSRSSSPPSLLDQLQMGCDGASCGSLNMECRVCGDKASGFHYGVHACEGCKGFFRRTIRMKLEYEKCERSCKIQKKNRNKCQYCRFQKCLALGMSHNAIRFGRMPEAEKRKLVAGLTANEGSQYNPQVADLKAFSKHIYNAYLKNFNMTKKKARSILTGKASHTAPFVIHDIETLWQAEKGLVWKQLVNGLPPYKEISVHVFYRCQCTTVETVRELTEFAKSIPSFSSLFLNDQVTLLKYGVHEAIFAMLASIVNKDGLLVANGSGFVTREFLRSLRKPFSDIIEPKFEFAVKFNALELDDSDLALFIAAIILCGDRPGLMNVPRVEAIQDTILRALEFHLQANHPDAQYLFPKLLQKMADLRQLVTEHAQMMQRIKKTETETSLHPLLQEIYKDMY

[23] = Clearance in Sprague-Dawley rat at 0.20 mg/kg, iv; type: ADME, organism-based; parameters: dose 0.2 mg/kg, route intravenous; conditions: in vivo, 0.2 mg/kg; method in brief: as §1
[24] = Volume of distribution in Sprague-Dawley rat at 0.20 mg/kg, iv; type: ADME, organism-based; parameters: dose 0.2 mg/kg, route intravenous; conditions: in vivo, 0.2 mg/kg, read-out: Vss; method in brief: as §2
[25] = target: T4, Peroxisome proliferator-activated receptor alpha (Homo sapiens, UniProt Q07869); experiment: Activity at human liver PPAR alpha expressed in HEK293 cells by PPAR-GAL4 transactivation assay; type: cell-based
T4 sequence (Q07869 whole entry): T2 sequence (whole entry)

Structure (SMILES)	EC50 (L6 [9])	Efficacy [15]	Cmax [18]	Activity (L6 [20])	half-life [21]	EC50 [22]	clearance [23]	Vd [24]	EC50 [25]	also measured
Cc1cc(SCc2sc(-c3ccc(C(F)(F)F)cc3)nc2C)ccc1OCC(=O)O [GW501516]	6 nM	68%	–	–	–	–	–	–	–	clearance [1]: 7 mL/min/kg; Activity (Mus musculus [2]): 19%; Activity (Mus musculus [3]): 13%; bioavailability [4]: 136%; Cmax [5]: 454 ng/mL; Activity (Mus musculus [6]): 4%; Activity [7]: 269%; Activity (Mus musculus [8]): 15%; Activity (Mus musculus [10]): 14%; Activity (Mus musculus [11]): 4%; Vd [12]: 1 L/kg; Activity (L6 [13]): 120%; Activity (Mus musculus [14]): 49%; half-life [16]: 10.2 h; Activity (Mus musculus [17]): 41%
O=C(O)Cc1ccc(OCC=C(c2ccc(Br)cc2)c2ccc(Br)cc2)c(Cl)c1	379 nM	< 10%	241 ng/mL	85%	3.02 h	2300 nM	7 mL/min/kg	1.4 L/kg	–	bioavailability [19]: 130%
CC(C)(Oc1ccc(C(=O)c2ccc(Cl)cc2)cc1)C(=O)O [FENOFIBRIC ACID]	3000 nM	> 94%	–	70%	–	> 10000 nM	–	–	> 10000 nM	–
O=C(O)CCc1ccc(OCC=C(c2ccc(Br)cc2)c2ccc(Br)cc2)cc1	212 nM	> 12%	–	69%	–	520 nM	–	–	> 10000 nM	–
O=C(O)CCc1cccc(OCC=C(c2ccc(Br)cc2)c2ccc(Br)cc2)c1	615 nM	< 10%	51 ng/mL	59%	15.9 h	5900 nM	27 mL/min/kg	5.3 L/kg	–	–
